# ARFGAP1 inhibitor = inhibitors of rat ARFGAP1 GAP activity, primary screen, biochemical, fluorescence polarization, GDP tracer; ADP-ribosylation factor GTPase-activating protein 1 (Rattus norvegicus), Q62848; Arfgap1-stimulated ARF1 GTP hydrolysis, GDP FP detection; inhibition, % at 16.5 µM; 360,000 tested, 0.26% active; AID 651572, 2012;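 active = inhibition above a per-plate limit, mean inhibition of low control wells plus 3 SD, cut at about 25% in these data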;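 note: 0% = DMSO wells with enzyme and 100% = wells lacking Arfgap1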
#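 system = rat Arfgap1 catalytic domain, aa 1-136 | technique = FP, GDP Alexa 633 tracer displaced from anti-GDP antibody, 620/688 nm | compound = one concentration, 16.5 µM, DMSO 1.26% | medium = HEPES-based buffer, pH 7.5 | timing = compound-enzyme preincubation 20 min, reaction 120 min, detection 60 min, 25 °C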
# PAFAH2 inh = PAFAH2 enzyme inhibitors, primary screen, biochemical, fluorescence polarization, human; Platelet-activating factor acetylhydrolase 2, cytoplasmic (Homo sapiens), Q99487; recombinant PAFAH2, FP-rhodamine activity probe; inhibition, % at 3.39 µM; 340,000 tested, 0.99% active;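 active = inhibition above the mean over all tested compounds plus 3 SD, cut at about 30% in these data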;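 note: inhibitors block probe labeling of enzyme so polarization drops; 0% = enzyme with DMSO and 100% = wells lacking PAFAH2 protein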
# pPAFAH FP inh = pPAFAH enzyme inhibitors, primary screen, biochemical, fluorescence polarization, human; Platelet-activating factor acetylhydrolase (Homo sapiens), Q13093; recombinant pPAFAH, FP-rhodamine probe fluorescence polarization; inhibition, % at 3.39 µM; 330,000 tested, 1.5% active;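 active = inhibition above the mean inhibition across the screen plus 3 SD, cut at about 25% in these data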;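 note: inhibitors block binding of the rhodamine activity-based probe so polarization drops; 0% = enzyme with DMSO and 100% = wells lacking pPAFAH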
# ASAP1 inh = inhibitors of human ASAP1 ArfGAP activity, primary screen, biochemical, fluorescence polarization | Arf-GAP with SH3 domain, ANK repeat and PH domain-containing protein 1 (Homo sapiens), … | ASAP1-stimulated ARF1 GTP hydrolysis, GDP FP detection | inhibition, % at 16.5 µM | 360,000 tested, 0.19% active | AID 624377, 2012; in the data active = inhibition above about 25%;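 note: 0% = vehicle with enzyme and substrate and 100% = no enzyme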
# PAFAH1B3 FP inh = PAFAH1B3 enzyme inhibitors, primary screen, biochemical, fluorescence polarization, human; recombinant PAFAH1B3, FP-rhodamine probe; 340,000 tested, 0.28% active; Platelet-activating factor acetylhydrolase IB subunit alpha1 (Homo sapiens), Q15102; inhibition, % at 3.39 µM; AID 492972, 2010;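 active = inhibition above the screen-wide average of all tested compounds plus 3 SD, cut at about 25% in these data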;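 note: 0% = enzyme with DMSO only and 100% = wells lacking PAFAH1B3 protein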
# PAFAH1B2 FP inh = PAFAH1B2 enzyme inhibitors, primary screen, biochemical, fluorescence polarization, human; AID 492953, 2010; 340,000 tested, 1.2% active; Platelet-activating factor acetylhydrolase IB subunit alpha2 (Homo sapiens), P68402; recombinant PAFAH1B2, FP-rhodamine activity probe; inhibition, % at 3.39 µM;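 active = inhibition above the mean of all tested compounds plus 3 SD, cut at about 24% in these data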;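 note: 0% = enzyme with DMSO and 100% = wells lacking PAFAH1B2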
# Target sequence (P68402 whole entry, looked up): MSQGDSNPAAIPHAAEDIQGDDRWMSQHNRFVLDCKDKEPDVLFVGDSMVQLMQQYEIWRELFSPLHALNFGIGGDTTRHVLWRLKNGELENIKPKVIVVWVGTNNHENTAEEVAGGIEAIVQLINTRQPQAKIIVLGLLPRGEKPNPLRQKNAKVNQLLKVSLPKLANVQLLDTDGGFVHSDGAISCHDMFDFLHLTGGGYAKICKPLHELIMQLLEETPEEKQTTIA
# ARFGAP1 inh conf = ARFGAP1 inhibitor hit confirmation, biochemical, fluorescence polarization, triplicate. shares compounds with ARFGAP1 inhibitor. 890 tested, 30% active. ARFGAP1-stimulated ARF1 GTP hydrolysis, GDP tracer FP. AID 651608, 2012. inhibition, % at 16.5 µM;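 active = average inhibition over triplicates above the hit cutoff set in the earlier primary screen, cut at about 25% in these data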;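 note: 0% = Arfgap1 plus ARF1-GTP with DMSO and 100% = wells lacking Arfgap1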
# Target sequence (Q62848 whole entry, looked up): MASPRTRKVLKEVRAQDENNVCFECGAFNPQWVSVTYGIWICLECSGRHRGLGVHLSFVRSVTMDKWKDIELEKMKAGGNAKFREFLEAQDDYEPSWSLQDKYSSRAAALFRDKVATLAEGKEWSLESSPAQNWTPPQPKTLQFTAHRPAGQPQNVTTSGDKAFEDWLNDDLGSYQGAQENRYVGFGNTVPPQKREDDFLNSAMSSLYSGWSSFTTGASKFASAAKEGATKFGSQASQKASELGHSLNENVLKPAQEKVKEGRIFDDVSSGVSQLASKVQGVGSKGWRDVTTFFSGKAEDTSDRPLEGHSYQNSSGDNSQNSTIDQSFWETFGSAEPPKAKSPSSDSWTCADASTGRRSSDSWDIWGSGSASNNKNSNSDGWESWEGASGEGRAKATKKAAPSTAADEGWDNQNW
# The depositor's hits bear a star; · = no result shown. Compounds with a hit are over-represented: about 2.8% of the library has one in this group of screens.
SMILES,ARFGAP1 inhibitor,PAFAH2 inh,pPAFAH FP inh,ASAP1 inh,PAFAH1B3 FP inh,PAFAH1B2 FP inh,ARFGAP1 inh conf
COc1ccc(CN2C[C@H]3CON(C)[C@H]3C[C@H]2c2ccc(-c3ccccc3)cc2)cc1,-1,·,·,9,·,·,·
Cc1ccc(CN2C(=O)C(C)Nc3ncnc(N4CCN(c5ccccn5)CC4)c32)cc1 (centres undefined),1,-3,11,-5,6,-2,·
CNc1cc(-c2ccc(O)cc2C)ncn1,7,·,·,-15,·,·,·
COc1ccc(Cl)cc1-c1cc(C(=O)NCc2ccco2)[nH]n1,0,·,·,6,·,·,·
C=CCNc1nc(NCc2cccc(OC)c2)c2sc(-c3ccccc3)cc2n1,26*,·,·,14,·,·,26*
COc1ccccc1S(=O)(=O)N(C)C[C@H]1Oc2ncc(Br)cc2C(=O)N([C@H](C)CO)C[C@H]1C,10,·,·,0,·,·,·
Cc1ccc[n+](C(C)C(=O)c2ccc(Cl)cc2)c1 (centres undefined),45*,-2,6,6,1,2,-2
NS(=O)(=O)c1ccc(Nc2ccc3cc(S(=O)(=O)N4CCCCC4)ccc3n2)cc1,47*,-21,-10,24,-3,5,52*
Cc1ccc(N(CC2CO2)S(=O)(=O)c2ccc(C)cc2)cc1 (centres undefined),2,7,3,-13,8,11,·
CCCNC(=O)C1(C)CCCN(C(=O)c2cc(C(C)(C)C)nn2C)C1 (centres undefined),-9,·,·,-17,·,·,·
COc1ccc2oc(C(=O)OCC(=O)N3CC(C)OC(C)C3)c(C)c2c1 (centres undefined),25*,5,0,11,1,1,13
COc1ccc(NC(=O)C2CCCN(S(=O)(=O)c3ccc4c(c3)CC(C)N4C(C)=O)C2)cc1 (centres undefined),26*,-3,4,-2,4,6,1
NC1=NC[C@H](Cc2ccccc2)N1CCc1cc(C(F)(F)F)cc(C(F)(F)F)c1,25*,-1,1,6,9,0,2
Cc1ccc(S(=O)(=O)NCCCNc2ccc([N+](=O)[O-])cc2)cc1,-1,0,9,12,3,20,·
CCn1cc(C(=O)NCCN(C)C)c(=O)c2cc(F)c(N3CCN(C)CC3)cc21,-2,-1,3,20,0,0,·
Cc1[nH]c2ccccc2c1CC(=O)Nc1ccc(Nc2ccccc2)cc1,29*,·,·,9,·,·,25*
COc1cc(C(=O)O/N=C(\N)Cc2ccc([N+](=O)[O-])cc2)cc(OC)c1OC,-3,·,8,2,·,·,·
COC(=O)[C@@]12C[C@@H](CC(=O)NCCc3ccccc3OC)C(=O)N(Cc3ccco3)C1=CCC(C)(C)C2,-8,·,·,10,·,·,·
CCOC(=O)[C@]12CCCC=C1N(Cc1ccc3c(c1)OCO3)C(=O)[C@H](CC(=O)NCc1ccc(C)o1)C2,-2,·,·,-3,·,·,·
COc1cc(OC)cc(-c2sc3ccc(OC)cc3c2-c2ccc(O)cc2)c1,26*,-6,-2,13,-3,-7,12
COc1ccc(C(=O)C=CNNC(=O)c2ccc(Cl)cc2)cc1,26*,3,-4,-8,15,6,-1
COc1ccc(OC)c(/C=C2\Oc3cc(OCC(=O)N4CCC(C(=O)O)CC4)ccc3C2=O)c1,42*,6,22,16,10,-4,48*
CCCOc1ccc(C(=O)Nc2ccc(S(=O)(=O)N3C[C@@H]4C[C@@H](C3)c3cccc(=O)n3C4)cc2)cc1,25*,6,7,-14,5,4,3
N#Cc1ccsc1NC(=O)COC(=O)c1ccc2ccccc2c1,27*,10,7,23,1,-7,20
Cc1cc(C)c(NC(=O)CSc2nc3ccc(NC(=O)CSc4nnnn4Cc4ccccc4)cc3s2)c(C)c1,25*,-37,-7,-10,-14,-12,5
SMILES,ARFGAP1 inhibitor,PAFAH2 inh,pPAFAH FP inh,ASAP1 inh,PAFAH1B3 FP inh,PAFAH1B2 FP inh,ARFGAP1 inh conf
O=C(/C=C(\Nc1ccc(F)cc1)c1ccccc1)c1ccccc1,-7,·,·,7,·,·,·
CN(C)S(=O)(=O)Nc1ccc(NS(=O)(=O)N(C)C)c(S(=O)(=O)c2ccccc2)c1,3,7,-3,-4,12,11,·
COc1ccc(OC)c(NC(=O)CN2C(=O)COc3ccc(C)cc32)c1,6,2,2,16,8,7,·
CC(C)Cn1c(N)c(S(=O)(=O)c2cccs2)c2nc3ccccc3nc21,27*,-3,·,-10,4,2,-3
COc1ccc2oc(CS(=O)c3ccccc3)c(C(=O)O)c2c1 (centres undefined),18,1,3,4,0,3,·
O=C(NCCc1nc2ccccc2[nH]1)c1cccc(Br)c1,25*,-8,4,-3,3,-2,-2
CCCCn1c(SCC(=O)N(CC)C2CCS(=O)(=O)C2)nc2cc(S(N)(=O)=O)ccc21 (centres undefined),3,-2,2,0,3,6,·
C[C@H](O)[C@@H]1CN2CCc3ccc(-c4ccc5c(c4)OCO5)cc3[C@@H]2C[C@@H]1N(C)Cc1ccccc1,0,·,·,4,·,·,·
O=C(Nc1cccc(-c2csc(Nc3cccc(C(F)(F)F)c3)n2)c1)c1ccccc1,25*,-25,-1,8,-13,-3,18
CC(C)NC(=O)C1(C)CSCC(=O)N1CC(F)(F)F (centres undefined),9,·,·,-7,·,·,·
COc1ccc(C(=O)OCCN2CCCCC2)cc1,-1,1,2,0,7,6,·
CC(OC(=O)c1cc2c(s1)CCCCC2)C(=O)NC(N)=O (centres undefined),28*,8,10,-12,-3,4,-4
NCCOc1ccc(C23CC4CC(CC(C4)C2)C3)cc1,7,11,3,6,5,14,·
